# How the values were obtained:
# Format in all cases: cell-based
# [1] = molecular target: T1, E3 ubiquitin-protein ligase Mdm2/Histone deacetylase 1 (Homo sapiens) (UniProt Q00987+Q13547); experiment: PROTAC activity at MDM2/HDAC1 in human HCT-116 cells assessed as decrease in HDAC1 abundance by measuring remaining activity at 0.025 uM measured after 24 hrs by Western blot analysis (reference value: 100%)
# Outline: (§1)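 HCT116 cells seeded in six-well plates for 24 h, then exposed 24 h to compound (0.01–10 μM) or DMSO in fresh medium. Lysis in Tris-HCl/NaCl/NP-40/Triton X-100 with protease inhibitor. Bradford-normalised 30 μg protein per lane. Quantitative Western blot used specific HDAC1, HDAC2, HDAC3, LSD1 or Sin3a antibodies with IRDye secondaries. Abundance compared with DMSO, n = 2 replicates.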
# [2] = molecular target: T2, E3 ubiquitin-protein ligase Mdm2/Histone deacetylase 3 (Homo sapiens) (UniProt Q00987+O15379); experiment: PROTAC activity at MDM2/HDAC3 in human HCT-116 cells assessed as reduction in HDAC3 abundance by measuring remaining activity at 0.1 uM measured after 24 hrs by Western blot analysis (reference value: 100%)
# T2 sequence (O15379 whole entry, looked up): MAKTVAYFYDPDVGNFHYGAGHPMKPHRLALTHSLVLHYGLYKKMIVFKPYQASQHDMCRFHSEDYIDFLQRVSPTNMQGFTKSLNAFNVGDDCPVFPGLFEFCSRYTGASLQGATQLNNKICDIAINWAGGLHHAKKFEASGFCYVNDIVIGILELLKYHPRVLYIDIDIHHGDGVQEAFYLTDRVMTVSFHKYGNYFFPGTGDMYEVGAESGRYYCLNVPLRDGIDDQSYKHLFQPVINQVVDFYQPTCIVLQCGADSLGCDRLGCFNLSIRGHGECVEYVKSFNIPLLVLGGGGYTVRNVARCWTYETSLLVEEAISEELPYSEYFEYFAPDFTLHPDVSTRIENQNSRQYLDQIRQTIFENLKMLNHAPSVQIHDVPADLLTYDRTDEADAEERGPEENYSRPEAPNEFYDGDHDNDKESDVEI
# T2 sequence (Q00987 whole entry, looked up): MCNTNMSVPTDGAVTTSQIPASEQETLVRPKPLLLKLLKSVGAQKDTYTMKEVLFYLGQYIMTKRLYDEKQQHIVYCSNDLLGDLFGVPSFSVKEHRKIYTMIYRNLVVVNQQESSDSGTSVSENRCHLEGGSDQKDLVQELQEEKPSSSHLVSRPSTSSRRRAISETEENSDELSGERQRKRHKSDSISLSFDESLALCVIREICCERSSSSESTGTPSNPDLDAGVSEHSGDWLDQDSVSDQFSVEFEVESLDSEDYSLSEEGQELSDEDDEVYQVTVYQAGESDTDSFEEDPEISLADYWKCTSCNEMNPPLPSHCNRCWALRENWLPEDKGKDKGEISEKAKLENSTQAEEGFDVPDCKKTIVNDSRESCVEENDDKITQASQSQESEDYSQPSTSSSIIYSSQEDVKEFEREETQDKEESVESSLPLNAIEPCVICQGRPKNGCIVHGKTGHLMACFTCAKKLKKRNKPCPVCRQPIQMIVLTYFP
# Outline: (§2)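 HCT116 cells in DMEM with 10% FBS and glutamine/penicillin/streptomycin at 37 °C, 5% CO2. Seeded 4 × 10^5 cells/well, after 24 h treated 24 h with DMSO or compound in fresh medium. Lysed in Tris-HCl/NaCl/NP-40/Triton X-100 buffer with protease inhibitor, Bradford-quantified, 30 μg protein per lane. Quantitative Western blot with specific HDAC1/2/3 antibodies, IRDye secondaries, infrared imaging, versus DMSO. n = 2 replicates.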
# [3] = molecular target: T3, Paired amphipathic helix protein Sin3a (Homo sapiens) (UniProt Q96ST3); experiment: Induction of SIN3A degradation in human HCT-116 cells assessed as reduction in SIN3A abundance by measuring remaining activity at 0.01 uM measured after 24 hrs by Western blot analysis (reference value: 100%); outline: as §1
# T3 sequence (whole entry): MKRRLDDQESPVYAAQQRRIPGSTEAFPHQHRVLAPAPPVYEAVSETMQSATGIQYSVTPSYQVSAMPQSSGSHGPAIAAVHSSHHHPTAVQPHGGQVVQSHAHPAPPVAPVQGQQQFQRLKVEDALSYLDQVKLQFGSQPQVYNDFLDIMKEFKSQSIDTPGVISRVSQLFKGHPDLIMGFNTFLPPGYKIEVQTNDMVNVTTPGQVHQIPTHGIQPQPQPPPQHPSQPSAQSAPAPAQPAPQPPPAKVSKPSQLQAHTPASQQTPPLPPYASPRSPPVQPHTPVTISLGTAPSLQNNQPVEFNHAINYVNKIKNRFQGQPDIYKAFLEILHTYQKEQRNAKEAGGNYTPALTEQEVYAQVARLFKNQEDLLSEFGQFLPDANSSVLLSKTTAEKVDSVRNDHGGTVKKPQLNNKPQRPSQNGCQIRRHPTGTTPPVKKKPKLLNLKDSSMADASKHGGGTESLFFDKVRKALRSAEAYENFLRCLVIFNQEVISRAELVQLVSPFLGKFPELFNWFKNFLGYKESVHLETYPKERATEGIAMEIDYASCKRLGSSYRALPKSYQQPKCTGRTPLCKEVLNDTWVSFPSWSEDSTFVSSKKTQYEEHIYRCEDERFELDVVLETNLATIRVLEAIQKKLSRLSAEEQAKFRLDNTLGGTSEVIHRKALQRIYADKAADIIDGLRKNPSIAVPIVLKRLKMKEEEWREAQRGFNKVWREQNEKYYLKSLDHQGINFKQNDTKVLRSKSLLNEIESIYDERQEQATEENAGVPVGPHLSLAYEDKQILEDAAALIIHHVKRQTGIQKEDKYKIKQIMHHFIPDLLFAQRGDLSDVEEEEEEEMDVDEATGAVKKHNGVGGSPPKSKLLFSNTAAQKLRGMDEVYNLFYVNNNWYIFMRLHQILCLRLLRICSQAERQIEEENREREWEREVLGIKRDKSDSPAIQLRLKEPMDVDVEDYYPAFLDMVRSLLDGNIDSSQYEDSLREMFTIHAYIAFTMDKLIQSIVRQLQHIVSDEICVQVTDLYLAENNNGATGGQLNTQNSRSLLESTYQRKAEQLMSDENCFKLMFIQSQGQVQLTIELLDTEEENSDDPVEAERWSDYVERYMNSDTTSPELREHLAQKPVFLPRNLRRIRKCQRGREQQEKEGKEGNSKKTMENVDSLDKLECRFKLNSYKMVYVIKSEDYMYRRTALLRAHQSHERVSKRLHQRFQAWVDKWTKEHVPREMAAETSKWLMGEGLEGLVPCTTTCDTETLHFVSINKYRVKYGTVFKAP
# [4] = molecular target: T3, Paired amphipathic helix protein Sin3a (Homo sapiens); experiment: Induction of SIN3A degradation in human HCT-116 cells assessed as reduction in SIN3A abundance by measuring remaining activity at 5 uM measured after 24 hrs by Western blot analysis (reference value: 100%); outline: as §1
# [5] = molecular target: T1, E3 ubiquitin-protein ligase Mdm2/Histone deacetylase 1 (Homo sapiens); experiment: PROTAC activity at MDM2/HDAC1 in human HCT-116 cells assessed as decrease in HDAC1 abundance by measuring remaining activity at 0.01 uM measured after 24 hrs by Western blot analysis (reference value: 100%); outline: as §1
# [6] = molecular target: T3, Paired amphipathic helix protein Sin3a (Homo sapiens); experiment: Induction of SIN3A degradation in human HCT-116 cells assessed as reduction in SIN3A abundance by measuring remaining activity at 0.05 uM measured after 24 hrs by Western blot analysis (reference value: 100%); outline: as §1
# [7] = molecular target: T3, Paired amphipathic helix protein Sin3a (Homo sapiens); experiment: Induction of SIN3A degradation in human HCT-116 cells assessed as reduction in SIN3A abundance by measuring remaining activity at 10 uM measured after 24 hrs by Western blot analysis (reference value: 100%); outline: as §1
# [8] = molecular target: E3 ubiquitin-protein ligase Mdm2/Histone deacetylase 2 (Homo sapiens) (UniProt Q00987+Q92769); experiment: PROTAC activity at MDM2/HDAC2 in human HCT-116 cells assessed as decrease in HDAC2 abundance by measuring remaining activity at 1 uM measured after 24 hrs by Western blot analysis (reference value: 100%); outline: as §1
# Chain of E3 ubiquitin-protein ligase Mdm2/Histone deacetylase 2 (Homo sapiens) (Q00987 whole entry, looked up): as the sequence (Q00987 whole entry, looked up) above
# Chain of E3 ubiquitin-protein ligase Mdm2/Histone deacetylase 2 (Homo sapiens) (Q92769 whole entry, looked up): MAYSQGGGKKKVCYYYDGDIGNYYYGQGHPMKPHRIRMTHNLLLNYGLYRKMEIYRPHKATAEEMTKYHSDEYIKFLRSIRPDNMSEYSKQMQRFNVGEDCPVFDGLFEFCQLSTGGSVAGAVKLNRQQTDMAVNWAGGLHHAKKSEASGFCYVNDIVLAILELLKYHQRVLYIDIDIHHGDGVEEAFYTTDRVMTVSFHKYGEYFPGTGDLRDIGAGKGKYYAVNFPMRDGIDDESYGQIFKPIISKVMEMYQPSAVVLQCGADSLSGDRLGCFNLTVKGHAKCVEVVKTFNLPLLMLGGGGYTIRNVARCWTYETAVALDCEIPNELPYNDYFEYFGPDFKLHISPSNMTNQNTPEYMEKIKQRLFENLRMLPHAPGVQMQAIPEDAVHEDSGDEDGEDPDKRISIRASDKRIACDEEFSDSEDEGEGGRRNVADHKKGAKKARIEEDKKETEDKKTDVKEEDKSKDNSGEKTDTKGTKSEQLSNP
# [9] = molecular target: T2, E3 ubiquitin-protein ligase Mdm2/Histone deacetylase 3 (Homo sapiens); experiment: PROTAC activity at MDM2/HDAC3 in human HCT-116 cells assessed as reduction in HDAC3 abundance by measuring remaining activity at 0.25 uM measured after 24 hrs by Western blot analysis; outline: as §2
# [10] = molecular target: Lysine-specific histone demethylase 1A (Homo sapiens) (UniProt O60341); experiment: Induction of LSD1 degradation in human HCT-116 cells assessed as reduction in LSD1 abundance by measuring remaining activity at 0.5 uM measured after 24 hrs by Western blot analysis (reference value: 100%); outline: as §1
# [11] = molecular target: T1, E3 ubiquitin-protein ligase Mdm2/Histone deacetylase 1 (Homo sapiens); experiment: PROTAC activity at MDM2/HDAC1 in human HCT-116 cells assessed as decrease in HDAC1 abundance by measuring remaining activity at 0.05 uM measured after 24 hrs by Western blot analysis (reference value: 100%); outline: as §1
# [12] = molecular target: T2, E3 ubiquitin-protein ligase Mdm2/Histone deacetylase 3 (Homo sapiens); experiment: PROTAC activity at MDM2/HDAC3 in human HCT-116 cells assessed as reduction in HDAC3 abundance by measuring remaining activity at 0.01 uM measured after 24 hrs by Western blot analysis; outline: as §1
# T1 sequence (Q00987 whole entry, looked up): as the sequence (Q00987 whole entry, looked up) above
# T1 sequence (Q13547 whole entry, looked up): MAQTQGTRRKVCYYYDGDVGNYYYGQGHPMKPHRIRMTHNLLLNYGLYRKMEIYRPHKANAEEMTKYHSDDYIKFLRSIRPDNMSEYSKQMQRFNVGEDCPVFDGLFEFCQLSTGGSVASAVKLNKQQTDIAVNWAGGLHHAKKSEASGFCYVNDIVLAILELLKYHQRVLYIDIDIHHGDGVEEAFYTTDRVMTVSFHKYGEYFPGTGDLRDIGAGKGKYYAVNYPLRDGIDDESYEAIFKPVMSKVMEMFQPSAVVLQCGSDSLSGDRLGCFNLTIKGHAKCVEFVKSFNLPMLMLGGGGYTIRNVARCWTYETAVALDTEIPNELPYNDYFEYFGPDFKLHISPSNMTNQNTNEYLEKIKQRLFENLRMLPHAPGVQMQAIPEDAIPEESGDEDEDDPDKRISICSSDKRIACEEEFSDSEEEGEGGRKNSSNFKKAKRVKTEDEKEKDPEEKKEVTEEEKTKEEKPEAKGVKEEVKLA
smiles,measurement,setting,value
COc1cc(C(=O)NCCOCCOCCOCCOCCC(=O)Nc2ccc(C(=O)Nc3ccccc3N)cc2)ccc1NC(=O)[C@@H]1N[C@@H](CC(C)(C)C)[C@](C#N)(c2ccc(Cl)cc2F)[C@H]1c1cccc(Cl)c1F,Activity,[1],94%
same,Activity,[2],103%
same,Activity,[3],104%
same,Activity,[4],53%
same,Activity,[5],108%
same,Activity,[6],103%
same,Activity,[7],45%
same,Activity,[8],69%
same,Activity,[9],102%
same,Activity,[10],86%
same,Activity,[11],88%
same,Activity,[12],98%

# Reference: ChEMBL document CHEMBL5357024, “MDM2 Antagonist Idasanutlin Reduces HDAC1/2 Abundance and Corepressor Partners but Not HDAC3” (ACS Med Chem Lett, 2024)
